# Source: ChEMBL document CHEMBL1157985, “Antiplasmodial and cytotoxic activity of natural bisbenzylisoquinoline alkaloids” (J Nat Prod, 1999)
# What was measured:
# Plasmodium falciparum [1] = assay: Antiplasmodial activity against chloroquine-sensitive Plasmodium falciparum D6 infected human erythrocytes as [3H]hypoxanthine uptake after 24 hrs; assay type: functional, organism-based
# Method in brief: (§1)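 P. falciparum (D6, W2) cultured in type A+ human erythrocytes, RPMI-1640 with NaHCO3, HEPES and 10% heat-inactivated human plasma, 37 °C under 5% O2/5% CO2/90% N2. Infected red cells at 0.5-1.0% parasitemia, 1.0% hematocrit exposed to compound, duplicate seven-point series, 24 h; then 0.5 μCi [3H]hypoxanthine per well for 18 h more. Filter harvest, scintillation counting; IC50 by nonlinear regression versus zero-drug controls.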
# [2] = Selectivity index, ratio of ED50 for human KB cells to IC50 for […] Plasmodium falciparum D6; assay type: functional
# KB = assay: Cytotoxicity against human KB cells after 72 hrs by SRB assay; assay type: functional; conditions: read-out: ED50 (the source's name)
# Method in brief: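 KB-3 cells grown in DMEM with 10% FBS at 37 °C and 5% CO₂ to 60–70% confluence, then used 1 day after a medium change. Samples were dissolved in DMSO and serially diluted in 10% aqueous DMSO. 5×10⁴ cells were exposed for 72 h at 37 °C, then TCA-fixed, stained with 0.4% SRB and read at 515 nm. Zero-day control was subtracted and values expressed relative to solvent control; ED50 by nonlinear regression.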
# Plasmodium falciparum [3] = assay: Antiplasmodial activity against chloroquine-resistant Plasmodium falciparum W2 infected human erythrocytes as [3H]hypoxanthine uptake after 24 hrs; assay type: functional, organism-based; method in brief: as §1
# [4] = Selectivity index, ratio of ED50 for human KB cells to IC50 for chloroquine-resistant Plasmodium falciparum W2; assay type: functional
compound,measurement,setting,value
COc1ccc2cc1Oc1ccc(cc1)C[C@H]1c3cc(c(OC)cc3CCN1C)Oc1c(OC)c(OC)cc3c1[C@@H](C2)NCC3,IC50,Plasmodium falciparum [1],106 nM
same,Selectivity Index,[2],95
COc1cc2c(cc1O)[C@H](Cc1ccc(Oc3cc(C[C@@H]4c5cc(OC)c(OC)cc5CCN4C)ccc3OC)cc1)N(C)CC2,EC50,KB,> 32100 nM
same,IC50,Plasmodium falciparum [1],213 nM
same,Selectivity Index,[2],>150
same,IC50,Plasmodium falciparum [3],227 nM
same,Selectivity Index,[4],>140
COc1ccc2cc1Oc1ccc(cc1)C[C@H]1c3c(cc(O)c(OC)c3Oc3cc4c(cc3OC)CCN(C)[C@@H]4C2)CCN1C,EC50,KB,10500 nM
same,IC50,Plasmodium falciparum [1],214 nM
same,Selectivity Index,[2],49
same,IC50,Plasmodium falciparum [3],510 nM
same,Selectivity Index,[4],21
COc1ccc2cc1Oc1ccc(cc1)C[C@@H]1c3c(cc(OC)c(O)c3Oc3cc4c(cc3OC)CCN[C@@H]4C2)CCN1C,EC50,KB,9800 nM
same,IC50,Plasmodium falciparum [1],106 nM
same,Selectivity Index,[2],92
same,IC50,Plasmodium falciparum [3],375 nM
same,Selectivity Index,[4],26
COc1ccc2cc1Oc1ccc(cc1)C[C@@H]1c3c(cc(OC)c(O)c3Oc3cc4c(cc3OC)CCN(C)[C@@H]4C2)CCN1C,EC50,KB,4110 nM
same,IC50,Plasmodium falciparum [1],64 nM
same,Selectivity Index,[2],64
same,IC50,Plasmodium falciparum [3],192 nM
same,Selectivity Index,[4],21
COc1ccc(C[C@H]2c3cc(Oc4cc(OC)c(OC)cc4C[C@H]4c5cc(O)c(OC)cc5CCN4C)c(OC)cc3CCN2C)cc1O,EC50,KB,> 29900 nM
same,IC50,Plasmodium falciparum [1],61 nM
same,Selectivity Index,[2],>490
same,IC50,Plasmodium falciparum [3],164 nM
same,Selectivity Index,[4],>180
COc1cc2c3cc1Oc1c(O)c(OC)cc4c1[C@@H](Cc1ccc(cc1)Oc1cc(ccc1O)C[C@H]3N(C)CC2)N(C)CC4,EC50,KB,8600 nM
same,IC50,Plasmodium falciparum [1],29 nM
same,Selectivity Index,[2],300
same,IC50,Plasmodium falciparum [3],105 nM
same,Selectivity Index,[4],82
COc1ccc2cc1Oc1ccc(cc1)C[C@H]1c3c(cc(O)c4c3Oc3cc5c(cc3O4)CCN(C)[C@H]5C2)CCN1C,EC50,KB,6000 nM
same,IC50,Plasmodium falciparum [1],30 nM
same,Selectivity Index,[2],200
same,Selectivity Index,[4],54
COc1ccc2cc1Oc1ccc(cc1)C[C@H]1c3c(cc4c(c3Oc3cc5c(cc3OC)CCN[C@@H]5C2)OCO4)CCN1C,EC50,KB,6600 nM
same,IC50,Plasmodium falciparum [1],79 nM
same,Selectivity Index,[2],84
same,IC50,Plasmodium falciparum [3],219 nM
same,Selectivity Index,[4],30
COc1ccc2cc1Oc1ccc(cc1)C[C@H]1c3c(cc(OC)c(OC)c3Oc3cc4c(cc3OC)CCN[C@@H]4C2)CCN1C,EC50,KB,9900 nM
same,IC50,Plasmodium falciparum [1],75 nM
same,Selectivity Index,[2],130
same,IC50,Plasmodium falciparum [3],154 nM
same,Selectivity Index,[4],64
COc1ccc2cc1Oc1ccc(cc1)C[C@H]1c3c(cc(OC)c(O)c3Oc3cc4c(cc3OC)CCN(C)[C@H]4C2)CCN1C,EC50,KB,3620 nM
same,IC50,Plasmodium falciparum [1],48 nM
same,Selectivity Index,[2],76
same,IC50,Plasmodium falciparum [3],67 nM
same,Selectivity Index,[4],54
COc1ccc2cc1Oc1cc3c(cc1OC)CCN(C(C)=O)[C@H]3Cc1ccc(cc1)Oc1c3c(cc4c1[C@@H](C2)N(C)CC4)OCO3,EC50,KB,13600 nM
same,IC50,Plasmodium falciparum [1],1910 nM
same,IC50,Plasmodium falciparum [3],1050 nM
same,Selectivity Index,[4],13
COc1cc2c3cc1Oc1c(OC)c(OC)cc4c1[C@H](Cc1ccc(cc1)Oc1cc(ccc1O)C[C@@H]3N(C)CC2)N(C)CC4,EC50,KB,15000 nM
same,IC50,Plasmodium falciparum [1],42 nM
same,Selectivity Index,[2],350
same,IC50,Plasmodium falciparum [3],67 nM
same,Selectivity Index,[4],220
CCN(CC)CCCC(C)Nc1ccnc2cc(Cl)ccc12 (centres undefined) [CHLOROQUINE],EC50,KB,33700 nM
COc1cc2c3c4c1Oc1cc5c(cc1O4)[C@H](Cc1ccc(O)c(c1)Oc1ccc(cc1)C[C@@H]3N(C)CC2)N(C)CC5 [COCSULINE],EC50,KB,10000 nM
same,IC50,Plasmodium falciparum [1],87 nM
same,Selectivity Index,[2],110
same,IC50,Plasmodium falciparum [3],502 nM
OC(c1cc(C(F)(F)F)nc2c(C(F)(F)F)cccc12)C1CCCCN1 (centres undefined) [MEFLOQUINE],EC50,KB,8430 nM
same,Selectivity Index,[2],465
same,IC50,Plasmodium falciparum [3],7.78 nM
same,Selectivity Index,[4],1080
